According to ChEMBL document CHEMBL5506034, “Development of Inhibitors, Probes, and PROTAC Provides a Complete Toolbox to Study PARK7 in the Living Cell” (J Med Chem, 2024):
Calls of active or inactive are those of the source. The calls are words filed in the database; no cut-off is given here.

Legend:
HEK-293T [1] = experiment: Cellular protein labelling in HEK293T cells transfected with PARK7 siRNA assessed as unspecific 55-75 kDa band formation at 5 uM incubated for 4 hrs by SDS-PAGE based fluorescence scanning immunoblotting analysis; format: functional, cell-based; settings: Homo sapiens
Summary of the method: (§1)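 HEK293T or A549 cells reverse-transfected with pooled PARK7 siRNA (Dharmafect 1), grown 48 h, then given probe at 5 μM final for 4 h. Lysates analysed by SDS-PAGE fluorescence scan and PARK7 immunoblot against control-transfected cells.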

A549 [2] = experiment: Cellular protein labelling in human A549 cells transfected with PARK7 siRNA assessed as PARK7 specific band formation at 5 uM incubated for 4 hrs by SDS-PAGE based fluorescence scanning immunoblotting analysis; format: functional, cell-based; summary of the method: as §1
[3] = target: T1, Parkinson disease protein 7 (Homo sapiens) (UniProt Q99497); experiment: Binding affinity to recombinant human PARK7 incubated for 1 hrs by coomassie staining based SDS-PAGE fluorescence scanning analysis; settings: dose 0.1-10 µM
T1 sequence (whole entry): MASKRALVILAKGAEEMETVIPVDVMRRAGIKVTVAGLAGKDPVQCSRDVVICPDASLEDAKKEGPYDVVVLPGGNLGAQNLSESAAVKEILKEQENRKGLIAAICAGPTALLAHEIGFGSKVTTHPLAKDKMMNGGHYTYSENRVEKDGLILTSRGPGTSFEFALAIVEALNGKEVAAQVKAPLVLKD

A549 [4] = experiment: Cellular protein labelling in human A549 cells transfected with PARK7 siRNA assessed as unspecific 55-75 kDa band formation at 5 uM incubated for 4 hrs by SDS-PAGE based fluorescence scanning immunoblotting analysis; format: functional, cell-based; summary of the method: as §1
A549 (Homo sapiens) = experiment: Cellular protein labelling in A549 cells assessed as unspecific 55-75 kDa band formation at 5 uM by SDS-PAGE based fluorescence scanning immunoblotting analysis
[5] = target: T1, Parkinson disease protein 7 (Homo sapiens); experiment: Binding affinity to PARK7 in human A549 cells upto 10 uM incubated for 4 hrs by SDS-PAGE based fluorescence scanning immunoblotting analysis; format: cell-based
Summary of the method: (§2)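 HEK293T or A549 cells given the Bodipy probe at 0–10 μM for 4 h, then lysed. Lysates run on 12% Bis-Tris SDS-PAGE and fluorescence-scanned. Immunoblot for PARK7 with β-actin as loading control.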

[6] = target: T1, Parkinson disease protein 7 (Homo sapiens); experiment: Binding affinity to PARK7 in A549 cells assessed as band shift at 5 uM incubated for 24 hrs by SDS-PAGE based fluorescence scanning immunoblotting analysis
[7] = target: T1, Parkinson disease protein 7 (Homo sapiens); experiment: Binding affinity to PARK7 in human A549 cells assessed as band shift at 5 uM incubated for 4 hrs by SDS-PAGE based fluorescence scanning immunoblotting analysis relative to control; format: cell-based
Summary of the method: (§3)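 A549 cells incubated with probes at 5 μM final over a time course (1–24 h). For microscopy, cells on coverslips were fixed in 3.7% formaldehyde/PBS for 20 min, mounted with DAPI and imaged by confocal (63× oil). In parallel, cells were lysed for SDS-PAGE fluorescence scan and PARK7 immunoblot.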

[8] = Drug penetration in human A549 cells at 5 uM incubated for 1 hrs by DAPI staining based confocal microscopic analysis; format: ADME, cell-based; settings: a549, 1 h; summary of the method: as §3
[9] = target: T1, Parkinson disease protein 7 (Homo sapiens); experiment: Binding affinity to PARK7 in HEK293T cells upto 10 uM incubated for 4 hrs by SDS-PAGE based fluorescence scanning immunoblotting analysis; format: cell-based; summary of the method: as §2
[10] = target: T1, Parkinson disease protein 7 (Homo sapiens); experiment: Binding affinity to recombinant human PARK7 at 2 uM incubated for 1 hrs by coomassie staining based SDS-PAGE fluorescence scanning analysis relative to control
HEK-293T [11] = experiment: Cellular protein labelling in HEK293T cells transfected with PARK7 siRNA assessed as PARK7 specific band formation at 5 uM incubated for 4 hrs by SDS-PAGE based fluorescence scanning immunoblotting analysis; format: functional, cell-based; settings: Homo sapiens; summary of the method: as §1
[12] = target: T1, Parkinson disease protein 7 (Homo sapiens); experiment: Binding affinity to PARK7 in human A549 cells assessed as band shift at 5 uM incubated for 24 hrs by SDS-PAGE based fluorescence scanning immunoblotting analysis; format: cell-based
Summary of the method: (§4)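 Probes applied to intact HEK293T or A549 cells at 5 μM final for 24 h, then lysed. Read-out by SDS-PAGE fluorescence scan and immunoblot against PARK7, looking at the ~25 kDa labelled band, PARK7 band shift and extra bands.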

A549 [13] = experiment: Cellular protein labelling in human A549 cells assessed as unspecific 55-75 kDa band formation at 5 uM by SDS-PAGE based fluorescence scanning immunoblotting analysis; format: functional, cell-based; summary of the method: as §4

CC1=CC(C)=[N+]2C1=C(CCCCc1cn(-c3ccc(F)c(C(=O)N4CCc5nc(NC(=O)[C@@H]6CCN(C#N)C6)sc5C4)c3)nn1)c1c(C)cc(C)n1[B-]2(F)F
Activity (HEK-293T [1]): Active
Activity (A549 [2]): inactive
Activity [3]: Dose-Dependent Effect
Activity (A549 [4]): Active
Activity (A549 (Homo sapiens)): Active
Activity [5]: Active
Activity [6]: Active
Activity [7]: 100%
Drug uptake [8]: Active
Activity [9]: Active
Activity [10]: 100%
Activity (HEK-293T [11]): inactive
Activity [12]: Active
Activity (A549 [13]): Active
